Measurements from different studies.
Each line is one published result; the experiments were not run side by side.
PIP5K1C: Phosphatidylinositol 4-phosphate 5-kinase type-1 gamma (PIP5K1C, Homo sapiens, UniProt O60331)
MMP7: Matrilysin (MMP7, Homo sapiens, UniProt P09237)

| Structure (SMILES) | target | test | test system | conditions | measurement | value |
| --- | --- | --- | --- | --- | --- | --- |
| Cc1nn(C)cc1-c1nc2c(N3CCN(Cc4ccc(Cl)cc4)CC3)c(Cl)cnc2[nH]1 | PIP5K1C | binding, competition with immobilised ligand |  | 1 µM | remaining binding | 84% |
| Nc1ncc(-c2nc(N3CCOCC3)nc(N3CCOCC3)n2)c(C(F)F)n1 | PIP5K1C | binding, competition with immobilised ligand |  | 10 µM | remaining binding | 100% |
| Cc1ccc(-c2cnnc(N3CCC(c4cccc(Cl)c4)C3)n2)o1 (centres unmarked) | Inorganic pyrophosphatase (Mycobacterium tuberculosis, UniProt P9WI55) | enzyme activity, inhibitor |  | 100 µM | inhibition | 45% |
| CN(C)C(=O)COC(=O)Cc1ccc(OC(=O)c2ccc(NC(=N)N)cc2)cc1 | MMP7 | enzyme activity, inhibitor |  | 10 µM | inhibition | 2% |
| CCN1CCN(Cc2ccc(NC(=O)c3ccc(C)c(Oc4ccnc5[nH]ccc45)c3)cc2C(F)(F)F)CC1 | Serine/threonine-protein kinase 32C (STK32C, Homo sapiens, UniProt Q86UX6) | target engagement in cells, inhibitor, chemoproteomics | Huh-7 | 1 µM | inhibition | -13.4% |
| C#Cc1n[nH]c2c(-c3cn(C(C)c4ccccn4)c(=O)[nH]c3=O)cc(F)cc12 (centres unmarked) | Mitogen-activated protein kinase kinase kinase kinase 3 (MAP4K3, Homo sapiens, UniProt Q8IVH8) | enzyme activity, inhibitor |  | 1 µM | inhibition | 9.1% |
| COc1ncccc1-c1cnn2ccc(N3CCN(C(=O)OC(C)C)CC3)nc12 | Serine/threonine-protein kinase/endoribonuclease IRE1 (ERN1, Homo sapiens, UniProt O75460) | binding, competition with immobilised ligand |  | 1 µM | remaining binding | 67% |
| CNC(=O)[C@H](Cc1ccccc1)NC(=O)[C@H](CC(C)C)[C@H](CSc1cccs1)C(=O)NO | MMP7 | enzyme activity, inhibitor |  | 1 nM | inhibition | 31% |
